Compound activity deposited in PubChem BioAssay by several laboratories.
The list is not random: actives were taken first. Their share in the collection is about 2.9%.
ATG4B inh: ATG4B protease inhibitors, primary screen, biochemical, fluorescence, uHTS | Cysteine protease ATG4B (Homo sapiens), Q9Y4P1 | ATG4B cleavage of LC3-PLA2, NBD-HPC fluorescence, 1 h | inhibition, % at 8.33 µM | hit rate 0.51% among 340,000 | AID 504462, 2011; in the data active = inhibition above about 40%
PRMT1 FP inh: PRMT1 methyltransferase inhibitors, primary screen, biochemical, fluorescence polarization; Protein arginine N-methyltransferase 1 (Homo sapiens), Q99873; recombinant PRMT1, activity-based probe fluorescence polarization; inhibition, % at 2.79 µM; hit rate 1.3% among 370,000; AID 652257, 2013;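 active = inhibition above about 21% made by adding two undisclosed values, limit read from the data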
HTRA1 inh: HTRA1 serine protease inhibitors, primary screen, biochemical, fluorescence polarization, HTS; Q92743; recombinant HTRA1, FP-rhodamine activity-based probe; inhibition, % at 5.96 µM; hit rate 0.5% among 340,000; AID 504803, 2011; in the data active = inhibition above about 36%
mABHD4 FP: ABHD4 inhibitors, primary screen, biochemical, fluorescence polarization, mouse. (Lyso)-N-acylphosphatidylethanolamine lipase (Mus musculus), Q8VD66. purified mABHD4, FP-Rh probe fluorescence polarization. inhibition, % at 8.92 µM. hit rate 0.54% among 370,000. AID 720543, 2013;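 active = inhibition exceeding the mean over every tested compound plus 3 SD, cut at about 30% in these data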
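Test system: mouse ABHD4 enzyme, wild type. Reagent: FP-Rh fluorescent activity-based probe, added after compound pre-incubation. Timing: pre-incubation 45 min, probe exposure 60 min, at 25 °C. Technique: FP readout, ex 525 nm / em 598 nm. Benchmarks: high control S159A mutant with DMSO, low control median of compound wells.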
SIAE primary: human SIAE inhibitors, primary screen, biochemical, fluorescence polarization, FP-Rh probe, 1536-well HTS; SIAE FP-Rh probe binding; Sialate O-acetylesterase (Homo sapiens), Q9HAT2; hit rate 0.69% among 370,000; inhibition, % at 9.66 µM; AID 1053197, 2014;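 active = inhibition above a cutoff: mean of compounds within the control limits plus 3 SD of those, cut at about 17% in these data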
Target sequence (Q9HAT2 whole entry, looked up): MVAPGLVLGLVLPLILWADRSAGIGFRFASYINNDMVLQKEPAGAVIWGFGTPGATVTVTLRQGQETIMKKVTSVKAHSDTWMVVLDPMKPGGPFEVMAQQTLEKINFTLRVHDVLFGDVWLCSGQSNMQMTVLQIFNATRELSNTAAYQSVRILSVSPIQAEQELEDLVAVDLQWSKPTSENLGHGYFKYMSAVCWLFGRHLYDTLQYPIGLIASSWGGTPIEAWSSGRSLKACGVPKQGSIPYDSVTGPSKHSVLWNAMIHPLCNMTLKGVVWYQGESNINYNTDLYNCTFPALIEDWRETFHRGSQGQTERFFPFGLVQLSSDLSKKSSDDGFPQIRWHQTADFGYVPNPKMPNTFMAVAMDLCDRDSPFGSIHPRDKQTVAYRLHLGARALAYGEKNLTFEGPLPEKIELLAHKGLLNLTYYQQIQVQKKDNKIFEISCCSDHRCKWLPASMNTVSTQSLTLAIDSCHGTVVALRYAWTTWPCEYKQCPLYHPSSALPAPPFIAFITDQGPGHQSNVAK
TCR-CD3 inh: inhibitors of human TCR-CD3 interaction, primary screen, biochemical, fluorescence, TAMRA-labeled TCR probe; T-cell receptor (TCR); inhibition, % at 9.4 µM; hit rate 0.37% among 360,000; AID 651800, 2012;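 note: recombinant mutant TCR 2C K166C tagged with TAMRA read by polarization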
HTRA1 conf: HTRA1 protease inhibitors, retest, confirmation, biochemical, fluorescence polarization; hit rate 66% among 1,600; recombinant HTRA1, FP-rhodamine activity-based probe; shares compounds with HTRA1 inh; inhibition, % at 5.96 µM; AID 540248, 2011;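 active = mean inhibition over three repeats above a set limit taken from the earlier primary screen, cut at about 37% in these data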;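 note: inhibitors block probe binding so polarization drops and inhibition rises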
BSA probe FL: compounds interfering with TAMRA-BSA probe, counter-screen for TCR-CD3 interaction inhibitor project, biochemical, fluorescence, TAMRA-labeled BSA | inhibition, % at 9.4 µM | hit rate 10% among 1,200 | shares compounds with TCR-CD3 inh | TAMRA-labeled BSA probe fluorescence counterscreen; in the data active = inhibition above about 23%
TCR-CD3 conf: TCR-CD3 interaction inhibitors, retest, confirmation, biochemical, fluorescence, TAMRA-labeled TCR probe; inhibition, % at 9.4 µM; AID 652036, 2013; TAMRA-labeled TCR probe fluorescence binding assay; shares compounds with TCR-CD3 inh; hit rate 48% among 1,200
PRMT1 inh conf: PRMT1 methyltransferase inhibitors, confirmation, biochemical, fluorescence polarization, triplicate; inhibition, % at 2.79 µM; hit rate 42% among 3,300; shares compounds with PRMT1 FP inh; recombinant His-PRMT1, activity-based probe fluorescence polarization;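 active = mean inhibition across replicates above the hit cutoff derived for the earlier primary screen, cut at about 22% in these data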
ABHD4 confirm: ABHD4 inhibitors, retest, confirmation, biochemical, fluorescence polarization, mouse; shares compounds with mABHD4 FP; purified mABHD4, FP-Rh probe fluorescence polarization; inhibition, % at 8.92 µM; hit rate 55% among 1,800; AID 720658, 2013;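 active = mean inhibition across replicates above the hit cutoff set in the primary screen, cut at about 30% in these data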
SIAE inh conf: human SIAE inhibitors, retest, confirmation, biochemical, fluorescence polarization, FP-Rh probe, triplicate; SIAE FP-Rh activity-based probe; inhibition, % at 9.66 µM; shares compounds with SIAE primary; hit rate 13% among 2,300; AID 1117263, 2014;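 active = mean inhibition of the replicates above the hit cutoff set in the primary screen, cut at about 17% in these data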;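 note: inhibitors lower polarization as more probe stays unbound to SIAE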
A number is an active result; 0 = inactive; - = not tested or not shown. Cut-off read from the data, not from the text of the source, unless noted: active = inhibition above about 19%; inactive = the rest.

SMILES | ATG4B inh | PRMT1 FP inh | HTRA1 inh | mABHD4 FP | SIAE primary | TCR-CD3 inh | HTRA1 conf | ABHD4 confirm | others
FC(F)(F)c1cc(CNC2CCC23CCCCC3)ccc1Cl (centres undefined) | - | 0 | - | 0 | 0 | - | - | -
Nc1[nH]n(-c2ccccc2)c(=O)c1N=Nc1ccc2ncsc2c1 | 0 | 23 | 36 | 48 | 0 | 0 | 0 | 65
COc1ccc2c(c1)cc(C(=O)N/N=C/c1c(O)c(C(=O)O)cc3ccccc13)n2C | 0 | 0 | 55 | 0 | 39 | 37 | 39 | - | BSA probe FL=0;TCR-CD3 conf=45;SIAE inh conf=0
COc1ccc(OC)c(Nc2nc(-c3sc(NC(=O)CC(C)C)nc3C)cs2)c1 | 0 | 0 | 37 | 35 | 0 | 0 | 0 | 54
O=[N+]([O-])c1cc(C(F)(F)F)cc([N+](=O)[O-])c1NN=C1CCCCC1 | 0 | 0 | 42 | 37 | 0 | 0 | 0 | 0
CC(=O)NC(c1ccc(C(C)C)cc1)c1ccc2cccnc2c1O (centres undefined) | 0 | 0 | 66.1 | 0 | 23.4 | 0 | 75.3 | - | SIAE inh conf=28.9
COc1ccc(S(=O)(=O)NCCOc2cccc3cccnc23)cc1OC | 0 | 0 | 0 | 0 | 0 | 0 | - | -
S=c1[nH]c(-c2ccccc2)cn1/N=C/c1cccc2ccccc12 | 0 | 0 | 0 | 0 | 0 | 0 | - | -
O=C(Nc1ccc(Cl)cc1Cl)OC1CCC12CCC(c1ccccc1)CC2 (centres undefined) | - | 0 | - | 0 | 0 | - | - | -
O=c1c2[nH]c3ccccc3c2ncn1CCC1=CCCCC1 | 0 | 0 | 0 | 0 | 0 | 0 | - | -
Cc1ccc(CN2CCCCC(NC(=O)c3ccc(F)c(F)c3)C2=O)cc1 (centres undefined) | - | 0 | - | 0 | 0 | - | - | -
COc1ccc(CNC2CCC23CCC(c2ccccc2)CC3)cc1OC (centres undefined) | - | 0 | - | 0 | 0 | - | - | -
CC1=C/C(=C\c2ccc(Br)o2)C(=O)O1 | 0 | 0 | 0 | 0 | 0 | 0 | - | -
CCN(CC)CCn1c(=N)n(CCOc2ccccc2)c2ccccc21 | 0 | 0 | 0 | 0 | 0 | 0 | - | -
O=C(Nc1ccc(N2CCCC2)cc1)c1cc(Cl)ccc1Cl | 0 | 0 | 59 | 0 | 0 | 0 | 0 | -
CCOC(=O)N1CCN(S(=O)(=O)c2ccc(C(=O)NNc3nc4c(C)cccc4s3)cc2)CC1 | 0 | 0 | 47.6 | 0 | 0 | 0 | 168.4 | -
COc1cccc2c1C(=O)c1c(O)c3c(c(O)c1C2=O)C[C@@](O)(C(=O)CO)C[C@@H]3OC1CC(N)C(O)C(C)O1 (some centres undefined) | 0 | 140.8 | 72.9 | 75.5 | 53.6 | 125.2 | 64.6 | 54.6 | BSA probe FL=155.7;TCR-CD3 conf=126.0;SIAE inh conf=54.6
CCN(CC)S(=O)(=O)c1cc(OC)ccc1N=Nc1ccc(O)c2ncccc12 | 0 | 0 | 63 | 0 | 0 | 0 | 69 | -
Cc1ccc(C)c(/C=C/C(=O)c2ccccc(=O)c2O)c1 | 0 | 0 | 54 | 38 | 0 | 0 | 59 | 0
Oc1c(Br)cc(Br)cc1CNc1cccc2cccnc12 | 0 | 0 | 69.7 | 55.7 | 31.6 | 0 | 0 | 0 | SIAE inh conf=0
NS(=O)(=O)c1ccc(N/N=C/c2ccc(O)c(O)c2O)c([N+](=O)[O-])c1 | 0 | 46.3 | 78.4 | 60.1 | 36.8 | 59.1 | 67.2 | 62.5 | BSA probe FL=0;TCR-CD3 conf=73.8;PRMT1 inh conf=78.9;SIAE inh conf=0
Oc1ccc(/C=N/Nc2ccnc3cc(Cl)ccc23)c(O)c1O | 0 | 0 | 66.2 | 38.3 | 41.1 | 19.7 | 65.2 | 55.8 | BSA probe FL=0;TCR-CD3 conf=21.9;SIAE inh conf=33.3
COC(=O)[C@H](C(C)C)N1Cc2nnn(Cc3ccccc3)c2-c2cc(F)ccc2S1(=O)=O | - | 0 | - | 0 | 0 | - | - | -
COC(=O)[C@]1(CNC(C)=O)CC(=O)N(C)[C@@H]1c1ccccc1 | - | 0 | - | 0 | 0 | - | - | -
FC(F)(F)c1ccccc1Cn1ccc2ccc(-c3ccc4ccn(Cc5ccccc5C(F)(F)F)c4c3)cc21 | - | 0 | - | 0 | 0 | - | - | -
SMILES | ATG4B inh | PRMT1 FP inh | HTRA1 inh | mABHD4 FP | SIAE primary | TCR-CD3 inh | HTRA1 conf | ABHD4 confirm | others
Cc1ccc(NCCc2ccc(C)nc2)cc1 | 0 | 0 | 0 | 0 | 0 | 0 | - | -
CC(=O)NC(c1ccc(C)cc1)c1cc(Cl)c2cccnc2c1O (centres undefined) | 0 | 0 | 61.6 | 0 | 20.0 | 0 | 75.6 | - | SIAE inh conf=0
CC(=NNc1nc2ccccc2s1)c1ccncn1 | 0 | 0 | 48 | 0 | 0 | 0 | 0 | -
CC(C)C[C@H]1COc2cc(Br)ccc2S(=O)(=O)N1Cc1cn(CCC2OCCCO2)nn1 | - | 0 | - | 0 | 0 | - | - | -
COC(=O)C1=C(C)NC(=O)/C1=C\c1cc(C)n(-c2ccccc2)c1C | 0 | 0 | 0 | 0 | 0 | 0 | - | -
O=C(COC(=O)c1c2c(nc3ccccc13)/C(=C\c1ccco1)CC2)NC1CCCC1 | 0 | 27.7 | 58.3 | 62.6 | 22.5 | 0 | 0 | 32.4 | PRMT1 inh conf=0;SIAE inh conf=0
CCOc1ccccc1/C=C/c1nc2ccccc2[nH]c1=O | 0 | 0 | 40 | 0 | 0 | 0 | 0 | -
CNc1ccccc1 | 0 | 0 | 0 | 0 | 0 | 0 | - | -
O=Cc1ccc(O)c2ncccc12 | 0 | - | 36.4 | - | - | - | 60.0 | -
NC(=S)NN=Cc1nccc2c(C(F)(F)F)cccc12 | - | 0 | 69 | 31 | 0 | 0 | 80 | 32
COc1cccc2c1C(=O)c1c(O)c3c(c(O)c1C2=O)CC(O)(C(C)=O)CC3OC1CC(N(C)C)C(O)C(C)O1 (centres undefined) | 0 | 193.2 | 68.5 | 71.9 | 63.8 | 156.5 | 68.3 | 60.5 | BSA probe FL=176.0;TCR-CD3 conf=144.8;PRMT1 inh conf=154.1;SIAE inh conf=54.4
